According to ChEMBL document CHEMBL4152376, “Optimization of 8-Hydroxyquinolines as Inhibitors of Catechol O-Methyltransferase” (J Med Chem, 2018):

Tests used:
[1] = molecular target: T1, Catechol O-methyltransferase (Homo sapiens, UniProt P21964); assay: Inhibition of c-terminal hexa-His tagged human MB-COMT (unknown origin)
T1 sequence (P21964 whole entry): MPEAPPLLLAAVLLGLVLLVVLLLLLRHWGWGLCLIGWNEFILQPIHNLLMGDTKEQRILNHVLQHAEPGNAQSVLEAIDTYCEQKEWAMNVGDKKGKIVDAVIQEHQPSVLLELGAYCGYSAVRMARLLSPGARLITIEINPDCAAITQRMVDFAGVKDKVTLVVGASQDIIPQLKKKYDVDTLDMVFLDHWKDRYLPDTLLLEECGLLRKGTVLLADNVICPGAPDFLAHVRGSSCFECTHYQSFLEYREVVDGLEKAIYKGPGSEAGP

[2] = molecular target: T1, Catechol O-methyltransferase; assay: Inhibition of c-terminal hexa-His tagged human S-COMT expressed in HEK293-6E cell membrane homogenate using 7,8-dihydroxy-4-methylcoumarin as substrate after 1 hr in presence of SAM by MTase glo methyltransferase assay
In short: (§1)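 His6-tagged S-COMT (human or rat), expressed in 293-6E cells and purified by Ni-NTA and size exclusion, 1 ng per well. 20 µM SAM and 10 µM 7,8-dihydroxy-4-methylcoumarin in pH 6.9 Tris/MgCl2/DTT buffer, 1.5% DMSO. 1 h at 37 °C, then MTase-Glo luminescence read against a SAH standard curve. […] 4-parameter IC50; triplicate wells, three runs.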

[3] = molecular target: T1, Catechol O-methyltransferase; assay: Inhibition of c-terminal hexa-His tagged human MB-COMT expressed in HEK293 cell membrane homogenate using norepinephrine as substrate after 1 hr in presence of SAM by MTase glo methyltransferase assay
In short: (§2)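 Membrane homogenate of HEK293 cells expressing C-terminal His6 MB-COMT (human about 7 ng, rat about 4 ng per well, protein by Bradford […]). 20 µM SAM and 7 µM norepinephrine in 50 mM Tris, 5–10 mM MgCl2, 2.5 mM DTT, pH 6.9, final DMSO 1.5%. 1 h at 37 °C, then MTase-Glo luminescence. […] 4-parameter IC50 fit; triplicate points, three experiments.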

[4] = Drug uptake in brain of C57BL/6J mouse at 10 mg/kg, ip measured at 1 hr post dose; format: ADME, organism-based; details: for concentration at 1 h: C57BL/6J, brain, read-out: Drug uptake; for Drug uptake: in vivo, 1 h, BLD = below limit of detection
In short: (§3)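 Male C57BL/6J mice (8 weeks), single ip injection of 10 mg/kg suspended in 0.1% Tween80/0.1% antifoam/1% methylcellulose at 10 mL/kg. Two mice per timepoint; at 1 h, plasma separated at 4 °C and brain homogenized in 4 volumes PBS pH 7.4. Total brain and plasma levels measured.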

[5] = Plasma concentration C57BL/6J mouse at 10 mg/kg, ip measured at 1 hr post dose; format: ADME, organism-based; in short: as §3
[6] = Clearance in rat hepatocytes assessed as per million cells; format: ADME, cell-based, Hepatocyte; details: read-out: CLH
Rattus norvegicus [7] = assay: Volume of distribution at steady state in rat at 1 mg/kg, iv or 3/10 mg/kg, po; format: ADME, organism-based; details: in vivo
In short: (§4)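 Rat pharmacokinetics after a 1 mpk iv dose (n=3) and a 3 or 10 mpk oral dose (n=3).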

[8] = Fraction unbound in rat plasma by equilibrium dialysis; format: ADME, cell-free
In short: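 Percent free drug in mouse or rat plasma, measured by equilibrium dialysis.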

[9] = Efflux ratio of permeability in MDCK cells; format: ADME, cell-based, Canis lupus familiaris; details: dog
In short: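 Efflux ratio taken as […] transport across P-glycoprotein-expressing MDCK cells.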

[10] = Half life in rat at 1 mg/kg, iv or 3/10 mg/kg, po; format: ADME, organism-based; details: in vivo; in short: as §4
Rattus norvegicus [11] = assay: Oral bioavailability in rat at 3/10 mg/kg; format: ADME, organism-based; details: in vivo; in short: as §4
[12] = Apparent permeability of the compound in MDCK cells; format: ADME, cell-based, Canis lupus familiaris; details: dog
[13] = molecular target: T2, Catechol O-methyltransferase (Rattus norvegicus, UniProt P22734); assay: Inhibition of c-terminal hexa-His tagged rat S-COMT expressed in HEK293-6E cell membrane homogenate using 7,8-dihydroxy-4-methylcoumarin as substrate after 1 hr in presence of SAM by MTase glo methyltransferase assay; in short: as §1
T2 sequence (P22734 whole entry): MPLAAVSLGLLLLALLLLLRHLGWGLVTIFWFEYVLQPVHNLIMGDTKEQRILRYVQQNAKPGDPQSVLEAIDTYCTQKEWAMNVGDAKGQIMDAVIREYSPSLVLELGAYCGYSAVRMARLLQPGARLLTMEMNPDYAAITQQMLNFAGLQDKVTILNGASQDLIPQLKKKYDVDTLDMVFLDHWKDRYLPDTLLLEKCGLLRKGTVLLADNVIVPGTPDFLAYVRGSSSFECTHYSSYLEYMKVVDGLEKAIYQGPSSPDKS

[14] = molecular target: T2, Catechol O-methyltransferase; assay: Inhibition of c-terminal hexa-His tagged rat MB-COMT expressed in HEK293 cell membrane homogenate using norepinephrine as substrate after 1 hr in presence of SAM by MTase glo methyltransferase assay; in short: as §2
Rattus norvegicus [15] = assay: In vivo inhibition of COMT in Sprague-Dawley rat assessed as DOPAC levels in CSF at 10 mg/kg, po measured at 4 hrs post dose by LC-MS analysis relative to control; format: functional
In short: (§5)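 Male Sprague Dawley rats (176–200 g on arrival) dosed orally at 10 mg/kg in Tween80/antifoam/methylcellulose suspension, 10 mL/kg, vehicle group as control (n=5–10). At 4 h under isoflurane, CSF drawn from cisterna magna. HVA and DOPAC quantified by LC-MS against standards in 0.01 M perchloric acid/aCSF with d5 internal standards. Reported as % of vehicle.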

[16] = Unbound drug level in brain of Sprague-Dawley rat at 10 mg/kg, po after 4 hrs by ES-UPLC analysis; format: ADME, organism-based; details: in vivo
In short: (§6)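 Sprague Dawley rats given 10 mg/kg po; CSF, plasma and brain collected at 4 h. Drug measured in CSF; free plasma and brain levels computed from total levels using plasma protein and brain tissue binding fractions. Free CSF derived from CSF binding by equilibrium dialysis with pooled rat CSF. Ratios taken from these values.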

[17] = Ratio of unbound drug level in CSF of Sprague-Dawley rat to unbound plasma concentration in Sprague-Dawley rat at 10 mg/kg, po after 4 hrs by ES-UPLC analysis; format: ADME, organism-based; details: CSF and plasma; in short: as §6
[18] = Unbound plasma concentration in Sprague-Dawley rat 10 mg/kg, po after 4 hrs by ES-UPLC analysis; format: ADME, organism-based; details: in vivo; in short: as §6
Rattus norvegicus [19] = assay: In vivo inhibition of COMT in Sprague-Dawley rat assessed as HVA levels in CSF at 10 mg/kg, po measured at 4 hrs post dose by LC-MS analysis relative to control; format: functional; parameters: scale not given: the % may be the effect or the level left; in short: as §5
[20] = Ratio of drug level in CSF of Sprague-Dawley rat to unbound brain concentration in Sprague-Dawley rat at 10 mg/kg, po after 4 hrs by ES-UPLC analysis; format: ADME, organism-based; details: in vivo; in short: as §6
[21] = Protein binding in CSF of Sprague-Dawley rat at 2 uM by equilibrium dialysis; format: ADME, tissue-based, Cerebrospinal fluid; details: read-out: PB (converted)
In short: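 Binding in pooled rat CSF measured by equilibrium dialysis at 2 µM test concentration.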

[22] = Drug level in CSF of Sprague-Dawley rat at 10 mg/kg, po after 4 hrs by ES-UPLC analysis; format: ADME, organism-based, Cerebrospinal fluid; details: read-out: Drug uptake; in short: as §6
[23] = Ratio of drug level in CSF of Sprague-Dawley rat to unbound plasma concentration in Sprague-Dawley rat at 10 mg/kg, po after 4 hrs by ES-UPLC analysis; format: ADME, organism-based; details: in vivo; in short: as §6

Row | Structure (SMILES) | IC50 [2] [nM] | IC50 [3] [nM] | concentration at 1 h [4] [ng/g] | concentration at 1 h [5] [ng/mL] | hepatocyte CLint [6] [µL/min/1e6 cells] | Vdss (Rattus norvegicus [7]) [L/kg] | half-life [10] [h] | F (Rattus norvegicus [11]) [%] | also measured
1 | O=S(=O)(O)c1ccc(O)c2ncccc12 | – | – | – | – | – | – | – | – | IC50 [1]: 6310 nM
2 | O=S(=O)(c1ccc(O)c2ncccc12)N1CCCC1 | 2000 | 7.94 | 10.5 | 68 | 177 | – | – | – | –
3 | COc1ccc(S(=O)(=O)N2CCCC2)c2cccnc12 | – | > 10000 | – | – | – | – | – | – | –
4 | CCS(=O)(=O)c1ccc(O)c2ncccc12 | 1580 | 50.1 | 11 | 250 | 39 | – | – | – | –
5 | Cc1ccc(C(=O)c2ccc(O)c3ncccc23)cc1 | – | 3980 | – | – | – | – | – | – | –
6 | O=S(=O)(c1cc(Cl)c(O)c2ncccc12)N1CCCC1 | 3160 | 10 | 1150 | 16200 | 14 | 0.8 | 8.6 | 33 | Fu [8]: 0.5; efflux ratio [9]: 0.4
7 | Cc1ccc(S(=O)(=O)c2cc(Cl)c(O)c3ncccc23)cc1 | > 10000 | 316 | 1690 | 9780 | 78 | 0.67 | 0.31 | 45 | efflux ratio [9]: 2.2; Papp [12]: > 10 ×10⁻⁶ cm/s
8 | Cc1ccc(S(=O)(=O)c2cc(C(F)(F)F)c(O)c3ncccc23)cc1 | > 10000 | > 10000 | – | – | – | – | – | – | –
9 | O=S(=O)(c1ccc(C(F)(F)F)cc1)c1ccc(O)c2ncccc12 | 1260 | 63.1 | – | 3540 | 46 | – | – | – | Drug uptake [4]: Bld
10 | O=S(=O)(c1cc(F)c(O)c2ncccc12)C1CCCC1 | 2510 | 2 | 1910 | 6160 | 19 | 0.41 | 7.7 | 32 | IC50 [13]: 7940 nM; IC50 [14]: < 1 nM; CSF DOPAC level (% of vehicle) (Rattus norvegicus [15]): 218%; Fu [8]: 0.2; efflux ratio [9]: 0.5; Drug uptake(free) [16]: 12.8 nM; Kp uu at 4 h [17]: 7.3; Cp(f) [18]: 19 nM; Activity (Rattus norvegicus [19]): 66%; Ratio [20]: 25; fraction unbound at 2 µM [21]: 0.43; concentration at 4 h [22]: 321 nM; Ratio [23]: 16.5
11 | O=S(=O)(c1ccc(O)c2ncccc12)C1CCCC1 | 501 | 6.31 | – | 173 | – | 1.8 | 0.18 | 24 | Fu [8]: 0.5; Drug uptake [4]: Bld
12 | O=S(=O)(c1ccc(O)c2ncccc12)N1CCC(c2ccc(F)cc2)C1 (stereo unspecified) | – | 3.16 | – | – | 255 | – | – | – | –
